Measured values taken from ChEMBL document CHEMBL1151806, “Indolizidine, antiinfective and antiparasitic compounds from Prosopis glandulosa var. glandulosa” (J Nat Prod, 2009).
In brackets after ≈: the same amount, converted by molar mass. Activity calls are given as the source filed them. No cut-off for these calls is given here.

Key:
Candida albicans = assay: Antimicrobial activity against Candida albicans ATCC 90028 by NCCLS method; type: functional, organism-based
Method in brief: (§1)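 Samples serially diluted in 20% DMSO/saline, tested in duplicate. Inocula set by OD630: C. albicans RPMI pH 4.5, 1·10^4 CFU/mL; C. neoformans Sabouraud dextrose, 1·10^5; MRSA cation-adjusted Mueller-Hinton pH 7.3, 5·10^5; M. intracellulare 7H9/OADC + 5% Alamar Blue pH 7.3, 2·10^6; A. fumigatus RPMI pH 7.3 + 5% Alamar Blue, 3·10^4.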

Cryptococcus neoformans = assay: Antimicrobial activity against Cryptococcus neoformans ATCC 90113 by NCCLS method; type: functional, organism-based; method in brief: as §1
Aspergillus fumigatus = assay: Antimicrobial activity against Aspergillus fumigatus ATCC 90906 by alamar blue assay; type: functional, organism-based; conditions: Aspergillus fumigatus, ATCC 90906; for IC50: read-out: IC50; method in brief: as §1
SK-MEL = assay: Cytotoxicity against human SK-MEL cells after 48 hrs by neutral red assay; type: functional, cell-based
Method in brief: (§2)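 Cells seeded at 25,000/well, incubated 24 h, then exposed to samples for 48 h. Viable cells measured by Neutral Red uptake. IC50 from logarithmic plots of growth inhibition vs concentration. Doxorubicin positive control, DMSO vehicle control.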

KB = assay: Cytotoxicity against human KB cells after 48 hrs by neutral red assay; type: functional, cell-based; method in brief: as §2
BT-549 = assay: Cytotoxicity against human BT549 cells after 48 hrs by neutral red assay; type: functional, cell-based; conditions: BT-549, 48 h; method in brief: as §2
SK-OV-3 = assay: Cytotoxicity against human SKOV3 cells after 48 hrs by neutral red assay; type: functional, cell-based; conditions: SK-OV-3, 48 h; method in brief: as §2
Vero [1] = assay: Cytotoxicity against african green monkey Vero cells after 48 hrs by neutral red assay; type: cell-based, Chlorocebus sabaeus; method in brief: as §2
[2] = Toxicity in RBC assessed as hemolysis; type: cell-based; conditions: Erythrocyte
Plasmodium berghei [3] = assay: Antimalarial activity as reduced parasitaemia at day 17 against Plasmodium berghei NK65 infected Swiss Webster mice (Mus musculus) at 10 mg/kg/day intraperitoneal dose for 3 days; type: functional; set-up: scale not given: the % may be the effect or the level left
Method in brief: (§3)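 Peters 4-day suppressive test: male Swiss Webster mice (18–20 g) inoculated ip with 2·10^7 P. berghei NK-65 parasitized red cells. Compound in DMSO:PEG:water (1:3:6) given ip ~2 h post-infection, then once daily for 3 days (days 0–2). 5 mice/group; vehicle-treated control. Giemsa-stained tail blood smears read to day 28. % suppression = 100 − (treated/untreated parasitemia × 100). Cure = no parasitemia until day 28. Mice observed after each dose for signs of toxicity.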

Plasmodium berghei [4] = assay: Antimalarial activity as elimination of parasitaemia at day 28 against Plasmodium berghei NK65 infected Swiss Webster mice (Mus musculus) at 10 mg/kg/day intraperitoneal dose for 3 days; type: functional, organism-based; method in brief: as §3
Plasmodium berghei [5] = assay: Antimalarial activity as reduced parasitaemia at day 10 against Plasmodium berghei NK65 infected Swiss Webster mice (Mus musculus) at 10 mg/kg/day intraperitoneal dose for 3 days; type: functional; set-up: scale not given: the % may be the effect or the level left; method in brief: as §3
Staphylococcus aureus = assay: Antimicrobial activity against methicillin-resistant Staphylococcus aureus ATCC 43300 by NCCLS method; type: functional, organism-based; method in brief: as §1
[6] = system: Mycobacterium intracellulare; assay: Antimicrobial activity against Mycobacterium intracellular ATCC 23068 by alamar blue assay; type: functional, organism-based
Method in brief: as §1, with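 “3·10^4. Read at 630 nm or 544ex/590em before and after incubation.” for “3·10^4.”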

Leishmania donovani = assay: Antileishmanial activity against Leishmania donovani promastigotes after 48 hrs by alamar blue assay; type: functional, organism-based
LLC-PK1 = assay: Cytotoxicity against pig LLC-PK1 cells after 48 hrs by neutral red assay; type: cell-based, Sus scrofa; conditions: Sus scrofa, LLC-PK1, 48 h; read-out: IC50; method in brief: as §2
Vero [7] = assay: Cytotoxicity against african green monkey Vero cells; type: cell-based; conditions: Chlorocebus sabaeus; method in brief: as §2
[8] = Selectivity index, IC50 for african green monkey (Cercopithecus aethiops) Vero cells to IC50 for chloroquine-sensitive Plasmodium falciparum D6; type: functional
Method in brief: (§4)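 Selectivity index = IC50 against VERO cells divided by IC50 against P. falciparum (D6 or W2, respectively), each from the corresponding in-house assay.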

Plasmodium falciparum = assay: Antimalarial activity after 72 hrs against chloroquine-resistant Plasmodium falciparum W2 by pLDH activity; type: functional, organism-based; conditions: W2, 72 h
Method in brief: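 P. falciparum-infected red cells (2% parasitemia, 2% hematocrit) in RPMI-1640 with 10% human serum and 60 μg/mL amikacin, exposed to serial sample concentrations. Gassed with 90% N2/5% O2/5% CO2, incubated 37 °C for 72 h. Parasite LDH activity read colorimetrically with Malstat reagent.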

[9] = Selectivity index, IC50 for african green monkey (Cercopithecus aethiops) Vero cells to IC50 for […]; type: functional; method in brief: as §4

C[C@@H]1[C@H](O)[C@@H](C)/C=C/C=C/C=C/C=C/C=C/C=C/C=C/[C@H](O[C@@H]2O[C@H](C)[C@@H](O)[C@H](N)[C@@H]2O)C[C@@H]2O[C@](O)(C[C@@H](O)C[C@@H](O)[C@H](O)CC[C@@H](O)C[C@@H](O)CC(=O)O[C@H]1C)C[C@H](O)[C@H]2C(=O)O [AMPHOTERICIN B]
MIC (Candida albicans; Candida albicans, ATCC 90028): 0.63 µg/mL (≈ 0.682 µM)
IC50 (Candida albicans; Candida albicans, ATCC 90028, read-out: IC50): 0.35 µg/mL (≈ 0.379 µM)
IC50 (Cryptococcus neoformans): 0.45 µg/mL (≈ 0.487 µM)
MIC (Aspergillus fumigatus): 0.63 µg/mL (≈ 0.682 µM)
IC50 (Aspergillus fumigatus): 0.4 µg/mL (≈ 0.433 µM)
IC50 (SK-MEL): 5 µg/mL (≈ 5.41 µM)
IC50 (KB): > 25 µg/mL
IC50 (BT-549): 5.5 µg/mL (≈ 5.95 µM)
IC50 (SK-OV-3): > 25 µg/mL
IC50 (Vero [1]; Chlorocebus sabaeus, Vero, 48 h, read-out: IC50): 7.5 µg/mL (≈ 8.12 µM)
IC50 [2]: 3.9 µg/mL (≈ 4.22 µM)

CCO[C@H]1O[C@@H]2O[C@@]3(C)CC[C@H]4[C@H](C)CC[C@@H]([C@H]1C)[C@@]24OO3 [ARTEMOTIL]
Activity (Plasmodium berghei [3]): 100%
Activity (Plasmodium berghei [4]): Active
Activity (Plasmodium berghei [5]): 100%

C[C@@H]1N[C@H](CCCCCCCCCCc2cc(CCCCCCCCCC[C@H]3CC[C@@H](O)[C@@H](C)N3)c[n+]3c2CCC3)CC[C@H]1O [ISOPROSOPILOSIDINE]
IC50 (Candida albicans): Not Active
MFC (Candida albicans): inactive
MIC (Candida albicans): inactive
IC50 (Cryptococcus neoformans): 0.55 µg/mL
MFC (Cryptococcus neoformans): 1.25 µg/mL
MIC (Cryptococcus neoformans): 1.25 µg/mL
IC50 (Staphylococcus aureus): 0.6 µg/mL
MBC (Staphylococcus aureus): 20 µg/mL
IC50 [6]: 1.5 µg/mL
MBC [6]: inactive
MIC [6]: 2.5 µg/mL
MFC (Aspergillus fumigatus): 10 µg/mL
MIC (Aspergillus fumigatus): 10 µg/mL
IC50 (Aspergillus fumigatus): 6.5 µg/mL
IC90 (Leishmania donovani): 2.5 µg/mL
IC50 (SK-MEL): 3.3 µg/mL
IC50 (KB): 7 µg/mL
IC50 (BT-549): 6.75 µg/mL
IC50 (SK-OV-3): 4.5 µg/mL
IC50 (Vero [1]; vero): Not Active
IC50 (LLC-PK1): 21.3 µg/mL
IC50 (Vero [7]): > 23.8 µg/mL
Ratio IC50 [8]: >567
IC50 (Plasmodium falciparum): 0.12 µg/mL
Ratio IC50 [9]: >198
